Measured values reported in ChEMBL document CHEMBL4613249, “Serendipitous Discovery of Leucine and Methionine Depletion Agents during the Search for Polyamine Transport Inhibitors” (J Med Chem, 2020).
Activity calls are given as the source filed them. The calls are words filed in the database; no cut-off is given here.

Legend:
[1] = biological target: Large neutral amino acids transporter small subunit 1 (Homo sapiens) (UniProt Q01650); assay: Inhibition of LAT1-mediated [3H]-leucine uptake in human L3.6PL cells at 2 to 20 uM and 37 degree C measured after 2 mins by scintillation counter method; type: cell-based
Large neutral amino acids transporter small subunit 1 (Homo sapiens), sequence (Q01650 whole entry): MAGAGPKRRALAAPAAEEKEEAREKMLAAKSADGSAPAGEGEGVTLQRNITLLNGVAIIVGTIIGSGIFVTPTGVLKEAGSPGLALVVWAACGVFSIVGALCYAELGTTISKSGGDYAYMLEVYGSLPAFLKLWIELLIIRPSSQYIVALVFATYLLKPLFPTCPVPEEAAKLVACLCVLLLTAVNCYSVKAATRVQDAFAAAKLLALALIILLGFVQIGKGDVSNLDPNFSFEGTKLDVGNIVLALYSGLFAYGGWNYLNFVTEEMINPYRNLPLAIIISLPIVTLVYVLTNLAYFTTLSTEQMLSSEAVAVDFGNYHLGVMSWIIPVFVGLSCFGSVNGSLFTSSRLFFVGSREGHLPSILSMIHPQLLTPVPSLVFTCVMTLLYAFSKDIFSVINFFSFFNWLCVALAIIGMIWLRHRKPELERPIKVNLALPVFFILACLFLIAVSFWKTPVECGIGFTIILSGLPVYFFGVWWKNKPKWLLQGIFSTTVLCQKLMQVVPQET

[2] = tested on: L3.6pl; assay: Effect on polyamine level in human L3.6PL cells assessed as intracellular putrescine level at 7 uM measured after 72 hrs in presence of amine oxidase suppressor aminoguanidine by LCMS analysis relative to control; type: functional; details: in the assay text read “by N-dansylation and HPLC analysis” for “by LCMS analysis”
Procedure, shortened: (§1)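 L3.6pl cells, 50,000 cells/mL in 10 mL per Petri dish with 1 mM aminoguanidine, plated overnight. Dosed with compound at 2, 5 or 7 μM from PBS stocks, then 72 h at 37°C. Intracellular polyamines measured by N-dansylation and HPLC, in duplicate, as nmol/mg protein against a parallel untreated control.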

[3] = tested on: CHO-K1; assay: Induction of polyamine efflux in aminoguanidine pretreated CHOK1 cells assessed as reduction in cell viability measured after 72 hrs in presence of putrescine by MTS assay; type: ADME, cell-based, Cricetulus griseus; details: chinese hamster, cho-k1, 72 h
[4] = tested on: CHO-MG; assay: Induction of polyamine efflux in aminoguanidine pretreated CHO-MG cells assessed as reduction in cell viability measured after 72 hrs in presence of spermidine by MTS assay; type: ADME, cell-based, Cricetulus griseus; details: chinese hamster
[5] = tested on: L3.6pl; assay: Effect on polyamine level in human L3.6PL cells assessed as acetyl spermidine level per mg protein in supernatant at 5 uM measured after 72 hrs in presence of amine oxidase suppressor aminoguanidine by LCMS analysis (reference value: 1936 +/- 1365 pmol/mg); type: functional
[6] = tested on: CHO-MG; assay: Cytotoxicity against CHO-MG cells assessed as reduction in cell viability after 48 hrs by MTS assay; type: cell-based; details: Cricetulus griseus
Procedure, shortened: (§2)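 Cells in RPMI 1640 with 10% FBS, 1% penicillin/streptomycin, 37°C, 5% CO2, with aminoguanidine (1 mM for CHO K1 and CHO-MG, 250 μM for L3.6pl). Plated overnight at 1000 cells/well (CHO lines) or 500 cells/well (L3.6pl). Compound in PBS added, 48 h exposure. Growth read as MTS formazan absorbance at 490 nm. IC50 is the dose giving 50% relative growth versus untreated control. Run twice in triplicate.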

[7] = tested on: L3.6pl; assay: Effect on polyamine level in human L3.6PL cells assessed as glutamic acid level per mg protein in supernatant at 2 uM measured after 72 hrs in presence of amine oxidase suppressor aminoguanidine by LCMS analysis (reference value: 23412 +/- 3983 pmol/mg)
[8] = tested on: L3.6pl; assay: Cytotoxicity against human L3.6PL cells assessed as reduction in cell viability at 0.25 to 20 uM measured after 24 to 72 hrs by MTS assay; type: cell-based
Procedure, shortened: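 Time course in L3.6pl cells, 500 cells/well, with compound alone for 24, 48 and 72 h exposure at 37°C. Growth by MTS absorbance at 490 nm relative to untreated control.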

[9] = biological target: Large neutral amino acids transporter small subunit 1 (Homo sapiens) (UniProt Q01650); assay: Inhibition of LAT1-mediated amino acid transport in human L3.6PL cells assessed as reduction in intracellular leucine level by measuring leucine level per mg protein in cell lysate at 7 uM measured after 72 hrs by LCMS analysis (reference value: 232 +/- 10 pmol/mg); type: cell-based
Procedure, shortened: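 L3.6pl cells (50,000 cells/mL, 10 mL, 1 mM aminoguanidine) were seeded in poly-lysine-treated 9 cm dishes and incubated overnight at 37°C. They were then dosed with compound at 2, 5 or 7 μM from PBS stocks (2, 5, 7 mM) and incubated 72 h. Runs were done in triplicate, with amino acid levels per mg protein.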

[10] = Selectivity index, ratio of IC50 for cytotoxicity against CHO-MG cells assessed as reduction in cell viability after 48 hrs by MTS assay to IC50 for […] human L3.6PL cells assessed as reduction in cell viability after 48 hrs by MTS assay
Procedure, shortened: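 The ratio is of 48 h IC50 values from MTS growth assays. CHO K1/CHO-MG cells were plated at 1000 cells/well and L3.6pl at 500 cells/well, drug in PBS was added after overnight incubation, and absorbance was read at 490 nm. IC50 is 50% growth versus untreated control; runs were done twice in triplicate.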

[11] = tested on: CHO-K1; assay: Induction of polyamine efflux in aminoguanidine pretreated CHOK1 cells assessed as reduction in cell viability measured after 72 hrs in presence of spermine by MTS assay; type: ADME, cell-based, Cricetulus griseus; details: chinese hamster, cho-k1, 72 h
[12] = biological target: Large neutral amino acids transporter small subunit 1 (Homo sapiens) (UniProt Q01650); assay: Induction of LAT1-mediated polyamine efflux in aminoguanidine pretreated human L3.6PL cells assessed as reduction in cell viability at 5 uM measured after 72 hrs in presence of spermidine by MTS assay; type: cell-based
Procedure, shortened: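 L3.6pl cells pre-incubated 24 h with 250 μM aminoguanidine. Then given increasing compound plus putrescine, spermidine or spermine, each fixed at 1 or 5 μM, for 72 h at 37°C. Growth by MTS relative to untreated control.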

[13] = tested on: L3.6pl; assay: Effect on polyamine level in human L3.6PL cells assessed as putrescine level per mg protein in supernatant at 5 uM measured after 72 hrs in presence of amine oxidase suppressor aminoguanidine by LCMS analysis (reference value: 977 +/- 522 pmol/mg); type: functional
[14] = tested on: CHO-K1; assay: Cytotoxicity against CHOK1 cells assessed as reduction in cell viability after 48 hrs by MTS assay; type: cell-based; details: Cricetulus griseus, CHO-K1, 48 h; procedure, shortened: as §2
[15] = tested on: CHO-K1; assay: Induction of polyamine efflux in aminoguanidine pretreated CHOK1 cells assessed as reduction in cell viability measured after 72 hrs in presence of spermidine by MTS assay; type: ADME, cell-based, Cricetulus griseus; details: chinese hamster, cho-k1, 72 h
[16] = tested on: L3.6pl; assay: Effect on polyamine level in human L3.6PL cells assessed as methionine level human L3.6PL cells assessed per mg protein in supernatant at 5 uM pretreated with aminoguanidine for 24 hrs followed by compound treatment after 72 hrs by LCMS analysis (reference value: 22834 +/- 1984 pmol/mg); type: functional
[17] = tested on: L3.6pl; assay: Potentiation of 2 uM N-(anthracenylmethyl) homospermidine-induced toxicity in human L3.6PL cells assessed as increase in Ant-44-induced reduction in cell growth measured after 72 hrs in presence of amine oxidase suppressor aminoguanidine by MTS assay; type: functional, cell-based
Procedure, shortened: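 L3.6pl cells (500 cells/well) were pretreated 24 h with 250 μM aminoguanidine in PBS, then given Ant-44 (2 μM) with increasing compound for 72 h at 37°C. MTS growth was read, with EC50 relative to the Ant-44-only control.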

[18] = tested on: L3.6pl; assay: Effect on polyamine level in human L3.6PL cells assessed as leucine level per mg protein in supernatant at 2 uM measured after 72 hrs in presence of amine oxidase suppressor aminoguanidine by LCMS analysis (reference value: 18009 +/- 9061 pmol/mg); type: functional
[19] = tested on: L3.6pl; assay: Induction of polyamine import in human L3.6PL cells assessed as increase in intracellular Ant-44 uptake by measuring Ant-44 level per protein at 1 measured up to 72 hrs in presence of amine oxidase suppressor aminoguanidine by LCMS analysis (reference value: 2.15 +/- 0.1 nmol/mg); type: functional
[20] = tested on: L3.6pl; assay: Effect on polyamine level in human L3.6PL cells assessed as change in putrescine level at 2 to 7 uM measured after 72 hrs in presence of amine oxidase suppressor aminoguanidine by LCMS analysis; type: functional, cell-based; details: in the assay text read “by N-dansylation and HPLC analysis” for “by LCMS analysis”; procedure, shortened: as §1

CC(C)CCN1CCN([C@@H](CNCc2ccccc2)CC2CCCCC2)C[C@@H]1CC(C)C
inhibition [1]: inactive | Activity [2]: 83% | Activity [3]: Active | Activity [4]: Active | Activity [5]: 1706 pmol/mg | IC50 [6]: 8.93 µM | Activity [7]: 20231 pmol/mg | Activity [8]: Toxic | Activity [9]: 77 pmol/mg | Ratio IC50 [10]: 2 | Activity [11]: Active | Activity [12]: Active | Activity [13]: 2224 pmol/mg | IC50 [14]: 8 µM | Activity [15]: Active | Activity [16]: 64036 pmol/mg | EC50 [17]: 0.29 µM | Activity [18]: 15055 pmol/mg | Activity [19]: 2.08 nmol/mg | Activity [20]: inactive
